# Hits are enriched below; roughly 1.2% of the tested compounds scored in any of these assays.
# IDE cell inh – human IDE inhibitors in live cells, primary screen, fluorescence polarization, HEK cells, FAbetaB substrate | 320,000 tested, 0.41% active | AID 434962, 2010 | inhibition, % at 5.59 µM | FAbetaB cleavage;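 active = percent inhibition above the average of all tested compounds plus 3 SD, set per screening campaign, cut at about 16% in these data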;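 note: IDE supplied by intact live HEK cells; FP after avidin binding of uncleaved biotin substrate so inhibition keeps polarization high; 0% = DMSO wells and 100% = 60 µM reference IDE inhibitor Ii1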
# ARFGAP1 inh – inhibitors of rat ARFGAP1 GAP activity, primary screen, biochemical, fluorescence polarization, GDP tracer. Arfgap1-stimulated ARF1 GTP hydrolysis, GDP FP detection. ADP-ribosylation factor GTPase-activating protein 1 (Rattus norvegicus), Q62848. 360,000 tested, 0.26% active. inhibition, % at 16.5 µM. AID 651572, 2012;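 active = inhibition above a per-plate limit, mean inhibition of low control wells plus 3 SD, cut at about 25% in these data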;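 note: 0% = DMSO wells with enzyme and 100% = wells lacking Arfgap1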
# Target sequence (Q62848 1-136 limits assumed): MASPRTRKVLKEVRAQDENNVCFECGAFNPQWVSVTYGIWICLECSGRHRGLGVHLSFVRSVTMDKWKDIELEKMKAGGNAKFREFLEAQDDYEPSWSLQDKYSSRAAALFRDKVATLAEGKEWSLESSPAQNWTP
#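 System: truncated rat Arfgap1 GAP domain / Benchmarks: high control wells lacking Arfgap1, low control full reaction with DMSO / Times: compound-enzyme preincubation 20 min, reaction 120 min, detection 60 min, 25 °C / Repeats: one replicate per compound / Also added: human ARF1(Δ1-17)-GTP substrate / Measured by: Tracer-displacement fluorescence polarization with EDTA stop, 620/688 nm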
# PREPL inhibitor – PREPL enzyme inhibitors, primary screen, biochemical, fluorescence polarization | inhibition, % at 5.96 µM | AID 2751, 2010 | 320,000 tested, 0.68% active | recombinant PREPL, fluorescence polarization activity-based probe; in the data active = inhibition above about 43%;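 note: 0% = enzyme with DMSO and 100% = wells lacking enzyme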
# IDE cell activ – human IDE activators in live cells, primary screen, fluorescence polarization, HEK cells, FAbeta-B substrate; Insulin-degrading enzyme (Homo sapiens), P14735; FAbeta-B cleavage; 0% vehicle, 100% cell-free pure enzyme wells; 340,000 tested, 0.073% active; activation, % at 5.96 µM;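 active = activation above the mean of all tested compounds plus 3 SD, set per screening campaign, cut at about 17% in these data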
# ASAP1 inh – inhibitors of human ASAP1 ArfGAP activity, primary screen, biochemical, fluorescence polarization; Arf-GAP with SH3 domain, ANK repeat and PH domain-containing protein 1 (Homo sapiens), …; ASAP1-stimulated ARF1 GTP hydrolysis, GDP FP detection; inhibition, % at 16.5 µM; 360,000 tested, 0.19% active; AID 624377, 2012; in the data active = inhibition above about 25%;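 note: 0% = vehicle with enzyme and substrate and 100% = no enzyme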
# Target sequence (Q9ULH1 325-724 limits assumed): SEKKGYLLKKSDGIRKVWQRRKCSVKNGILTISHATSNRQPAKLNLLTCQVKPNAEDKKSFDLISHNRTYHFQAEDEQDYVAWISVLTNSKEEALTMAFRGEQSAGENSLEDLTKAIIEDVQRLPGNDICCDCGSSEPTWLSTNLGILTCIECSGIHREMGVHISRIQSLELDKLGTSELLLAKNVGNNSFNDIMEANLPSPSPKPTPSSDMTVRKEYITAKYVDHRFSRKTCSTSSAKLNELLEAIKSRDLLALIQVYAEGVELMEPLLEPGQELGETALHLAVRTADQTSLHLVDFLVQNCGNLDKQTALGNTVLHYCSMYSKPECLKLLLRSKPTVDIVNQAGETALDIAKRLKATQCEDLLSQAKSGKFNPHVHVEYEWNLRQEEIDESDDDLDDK
# ASAP1 inh confirm – ASAP1 GAP activity inhibitors, confirmation, biochemical, fluorescence polarization, human, triplicate. inhibition, % at 16.5 µM. shares compounds with ASAP1 inh. ASAP1-stimulated Arf1 GTPase, GDP fluorescence polarization. 620 tested, 37% active. AID 624431, 2012;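 active = mean inhibition over triplicates exceeds the hit threshold derived for the earlier primary screening run, cut at about 25% in these data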
# ARFGAP1 inh conf – ARFGAP1 inhibitor hit confirmation, biochemical, fluorescence polarization, triplicate; shares compounds with ARFGAP1 inh; ARFGAP1-stimulated ARF1 GTP hydrolysis, GDP tracer FP; inhibition, % at 16.5 µM; 890 tested, 30% active; AID 651608, 2012;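 active = average inhibition over triplicates above the hit cutoff set in the earlier primary screen, cut at about 25% in these data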;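 note: 0% = Arfgap1 plus ARF1-GTP with DMSO and 100% = wells lacking Arfgap1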
# Starred values were filed as active, the others as inactive; . = not tested or not shown.
SMILES,IDE cell inh,ARFGAP1 inh,PREPL inhibitor,IDE cell activ,ASAP1 inh,ASAP1 inh confirm,others
O=C1CN(C(=O)COC(=O)CCS(=O)(=O)c2ccccc2Cl)c2ccccc2N1,3,-5,2,0,-2,.,
O=C(Nc1ccc(Nc2ccncc2)cc1)c1ccc(Nc2ccnc3ccc([N+](=O)[O-])cc23)cc1,.,77*,.,4,46*,75*,
CCc1cc(C(=O)NNC(=S)NC2CCCCC2)cs1,-4,9,5,-3,3,.,
COc1cccc(/C=N/NC(=O)N/N=C/c2cccc(OC)c2O)c1O,1,64*,25,4,31*,81*,ARFGAP1 inh conf=95*
O=C(COc1ccc2oc(-c3ccco3)cc(=O)c2c1)N1CCCCC1,10,80*,8,-1,32*,42*,ARFGAP1 inh conf=72*
COc1ccccc1OCc1nnc(SCC(=O)Nc2ccc(N3CCOCC3)cc2)n1C,-3,-2,0,6,2,.,
Cc1ccc([N+](=O)[O-])cc1-c1ccc(/C=C(\C#N)c2[nH]nc(N)c2C#N)o1,1,45*,26,8,41*,56*,ARFGAP1 inh conf=58*
COc1ccc(-c2cc(NC(=O)Cc3c[nH]c4ccccc34)ccc2N(C)c2cccnc2)cc1F,.,-8,.,.,7,.,
O=C(Nc1ccnn1C1CCN(C(=O)c2ccc(F)cc2)CC1)C1CCOC1 (configuration not stated),-4,3,2,6,-4,.,
Cc1cc([N+](=O)[O-])c(C)cc1-c1ccc(/C=N/NC(=O)Cn2nnnc2N)o1,-1,67*,22,0,65*,1,ARFGAP1 inh conf=35*
CC(=O)Nc1ccc(-c2csc(NC(=O)Cc3ccccc3F)n2)cc1,5,3,10,0,10,.,
COc1ccc(C2c3ccc4ccccc4c3Oc3ncn(CCO)c(=N)c32)cc1 (configuration not stated),3,.,11,3,.,.,
CCOc1ccc(CC2S/C(=N/c3ccccn3)NC2=O)cc1 (configuration not stated),3,-11,2,3,3,.,
O=C(c1ccc(F)cc1F)N1CCN(S(=O)(=O)c2ccc3c(c2)OCCO3)CC1,-1,-3,1,5,-2,.,
CCCCn1c(NC(=O)c2ccccc2)nc2ccccc21,-7,-5,11,8,7,.,
CCOC(=O)CC(NC(=O)CCc1c(C)nc2ncnn2c1C)c1ccc(OC(C)C)cc1 (configuration not stated),7,-6,-9,-2,0,.,
COC(=O)C1=C(C)N(Cc2ccccc2C(F)(F)F)C(=NCc2ccc3c(c2)OCO3)NC1c1ccc(C(F)(F)F)cc1 (configuration not stated),.,-3,.,.,-5,.,
COc1ccccc1C=NNC(=O)NN=Cc1ccccc1OC,.,57*,.,3,30*,53*,ARFGAP1 inh conf=67*
COc1ccc(OCC(=O)N2CCC(n3nccc3NC(=O)C3CC3)CC2)cc1,-2,1,13,7,-9,.,
Fc1ccc(Nc2cncc(-c3ccsc3)c2)cc1Cl,.,29*,.,.,39*,14,ARFGAP1 inh conf=5
O=C(Cn1cncc1-c1ccc([N+](=O)[O-])cc1)Nc1cccc2ccccc12,7,41*,26,-6,28*,37*,ARFGAP1 inh conf=46*
COc1ccc(/C=N\NC(=O)c2ccc([N+](=O)[O-])c(C)c2)cc1COc1ccccc1C(N)=O,7,78*,13,5,47*,88*,ARFGAP1 inh conf=123*
O=C(N/N=C/c1ccc(Cl)c([N+](=O)[O-])c1)c1ccc2c(c1)OCCO2,.,66*,.,2,83*,104*,ARFGAP1 inh conf=99*
CC1CCCN(Cc2ccc(OCc3ccccc3)cc2)C1 (configuration not stated),0,10,12,-3,7,.,
COC(=O)c1ccc(NC(=O)c2cn(-c3ccccc3)nc2-c2ccncc2)cc1,0,30*,-16,-3,31*,51*,ARFGAP1 inh conf=61*
SMILES,IDE cell inh,ARFGAP1 inh,PREPL inhibitor,IDE cell activ,ASAP1 inh,ASAP1 inh confirm,others
Cc1cc(C(=O)COC(=O)c2n[nH]c3ccccc23)c(C)n1C,5,33*,4,0,34*,35*,ARFGAP1 inh conf=52*
Cc1ccc(C(=O)Nc2cccc(NC(=O)c3ccc(C)c([N+](=O)[O-])c3)n2)cc1[N+](=O)[O-],4,5,-7,4,28*,28*,
Cc1cc(N=Cc2c(O)n(-c3ccc4c(c3)OCO4)c(=O)c3ccccc23)ccn1,3,-8,1,1,39*,50*,
O=C(COC(=O)c1cccnc1Cl)NC1CCCc2ccccc21 (configuration not stated),-5,1,2,4,7,.,
S=c1[nH]nc(Cc2cccs2)n1-c1ccccc1Cl,-5,-1,5,0,26*,6,
COc1ccc(-n2nc(C(=O)NCC(=O)NCc3ccc(F)cc3)c3ccccc3c2=O)cc1OC,3,139*,2,2,43*,49*,ARFGAP1 inh conf=88*
COc1ccccc1CNC(=O)C1CCCN(S(=O)(=O)c2cccs2)C1 (configuration not stated),2,7,6,4,10,.,
O=C(/C=C(\Nc1ccccc1)c1ccccc1)c1ccccc1,.,-2,.,.,5,.,
Oc1c(CNc2ccccc2)cc(COCc2ccccc2)c2cccnc12,3,0,17,3,-2,.,
O=C(CNC(=O)c1cccs1)N/N=C/c1c(F)cccc1Cl,0,2,4,7,-7,.,
CCOC(=O)C1CCN(c2nc(N)c3c(N)nc(SCC(=O)O)cc3c2C#N)CC1,.,38*,.,-32,41*,25*,
O=C(CSc1nnnn1-c1ccccc1)Nc1nsc(-c2ccc(Cl)cc2)n1,1,44*,6,2,26*,45*,ARFGAP1 inh conf=58*
O=C(Nc1cccc(-c2cnc3ccccc3n2)c1)c1cccc(NC(=O)c2ccco2)c1,-4,101*,-82,3,102*,91*,ARFGAP1 inh conf=126*
COc1ccc(CCNC(=O)c2ccc(Cl)c(S(=O)(=O)N3CCCCCC3)c2)cc1,4,-6,11,2,-1,.,
